High-throughput results deposited in PubChem by Broad Institute.
EWS-Fli block = blocks EWS/Fli oncoprotein-driven transcription | AID 651661 | actives 0.67% (n = 350,000) | A673 NR0B1-luciferase reporter, viability-normalised | inhibition, % at 12.6 µM;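 active = mean inhibition of at least 50% after viability correction, with every replicate also passing that limit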;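 also: firefly luciferase signal divided by Alamar Blue viability fluorescence both relative to DMSO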
PAX8 inh HTS = inhibitors of PAX8 transcriptional activity in RMG-I cells; actives 1.2% (n = 360,000); RMG-I TPO-luciferase reporter, SteadyGlo, 24 h; inhibition, % at 12.6 µM;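 active = mean replicate inhibition at least 60% with every replicate also reaching 60%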;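 also: luciferase light reporting Pax8 driven TPO promoter activity; plate controls were median of neutral control wells for no effect and mitoxantrone controls for full effect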
FN deposit inh = fibronectin deposition inhibition | AH1F fibroblasts, Alexa488-fibronectin deposition fluorescence, overnight | inhibition, % at 12.6 µM | actives 0.086% (n = 350,000) | AID 743247;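 active = mean inhibition across replicates of 30% or more, regardless of how many single replicates reach that level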;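 also: positive control wells lacked labelled fibronectin entirely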
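Material: AH1F fibroblasts assembling fluorescent fibronectin matrix; amount: 10000 AH1F cells/well; medium: DMEM, 2% serum; reagent: Alexa488-fibronectin, 24 nM final in well; dosing: single compound dose, delivered by pin transfer; incubation: 1 h adhesion, overnight exposure; detection: fluorescence after three HBSS washes, excitation 485 nm, emission 525 nm; measure: fibronectin deposition inhibition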
aSyn 5UTR inh = MLPCN primary screen, SNCA 5' untranslated region. AID 1813. inhibition, % (tested at 7.5 µM). alpha-synuclein 5'UTR reporter, inhibitor activity. actives 0.82% (n = 300,000); in the data active = inhibition above about 60%;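 also: H4 neuroglioblastoma cells stably carrying SNCA 5'UTR luciferase fusion; 0% = DMSO wells and 100% = positive control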
Shn3 3UTR inh = inhibitors of Schnurri-3 3'UTR reporter in osteoblasts; inhibition, % at 12.5 µM; actives 0.52% (n = 360,000); Clone20 osteoblast Shn3 3'UTR firefly luciferase, 24 h;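 active = mean inhibition of at least 75% with every replicate also reaching 75%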;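 also: 0% = median of neutral control wells and 100% = pilot-screen positive control compound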
LMP1 NFkB inh = inhibitors of Epstein-Barr LMP1-induced NF-kappaB reporter; actives 0.69% (n = 350,000); LMP1-induced NF-kappaB luciferase reporter cells, luminescence; inhibition, % at 12.5 µM; in the data active = inhibition above about 41%;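 also: 0% = neutral control wells and 100% = reference inhibitor control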
DNA binder FP = binds DNA displacing acridine orange; actives 2% (n = 640); AC35, µM (highest dose often 68 µM), for the others: at the highest dose activity change, negative = DNA binding; salmon sperm DNA acridine orange fluorescence polarization; shares compounds with EWS-Fli block;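 active = fitted curve reaches a 35% signal fall AC35 below twice the sample's top valid tested dose, actives reach about 48 µM in these data; inactive = the rest, including activity in the rising direction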;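 also: lower polarization ratio signals compound binding to DNA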
* marks the source's active call; other numbers are inactive results. The list is not random: actives were taken first. Their share in the collection is about 2.1%.

For CC(=O)OC1CC(OC2C(O)CC(OC3C(O)CC(OC4CCC5(C)C(CCC6C5CCC5(C)C(C7=CC(=O)OC7)CCC65O)C4)OC3C)OC2C)OC(C)C1OC1OC(CO)C(O)C(O)C1O (stereo unspecified) the results were EWS-Fli block 53*, PAX8 inh HTS 102*, FN deposit inh 5, Shn3 3UTR inh 1, LMP1 NFkB inh 76* and DNA binder FP -17%.
`CCN1[C@@H]2c3ccc(-c4cccc(OC)c4)c(=O)n3C[C@H]1[C@H](CO)[C@H]2C(=O)OC` gave EWS-Fli block 2 and PAX8 inh HTS -6.
For COC(=O)[C@@H]1[C@@H](CO)[C@@H]2Cn3c(ccc(-c4cccc(OC)c4)c3=O)[C@H]1N2C(=O)c1ccccc1F the results were EWS-Fli block -5 and PAX8 inh HTS 10.
For C[C@@H]1CN([C@H](C)CO)C(=O)c2c(c3ccccc3n2C)-c2ccccc2CO[C@H]1CN(C)C(=O)Oc1ccccc1 the results were PAX8 inh HTS -7 and FN deposit inh -7.
COC(=O)[C@H]1[C@H](CO)[C@H]2Cn3c(ccc(/C=C/c4ccccc4)c3=O)[C@@H]1N2CC1CCCC1 was read as EWS-Fli block 2 and PAX8 inh HTS 22.
C[C@@H]1O[C@@H](O[C@@H]2C=C3CC[C@@H]4C(CC[C@]5(C)[C@@H](c6ccc(=O)oc6)CC[C@]45O)[C@@]3(C)CC2)[C@H](O)[C@H](O)[C@H]1O (stereo partly specified) was read as EWS-Fli block 71*, PAX8 inh HTS 108*, FN deposit inh 13, Shn3 3UTR inh 3, LMP1 NFkB inh 82* and DNA binder FP -10%.
Screening COC(=O)[C@@H]1[C@@H](CO)[C@@H]2Cn3c(ccc(-c4ccccc4)c3=O)[C@H]1N2CC1CCCC1 returned EWS-Fli block -2.
C[C@@H]1O[C@@H](O[C@@H]2C=C3CCC4C(CC[C@]5(C)[C@@H](c6ccc(=O)oc6)CC[C@]45O)[C@@]3(C)CC2)[C@H](O)[C@H](O)[C@H]1O (stereo partly specified) was read as EWS-Fli block 71*, PAX8 inh HTS 110*, FN deposit inh 5, Shn3 3UTR inh -2, LMP1 NFkB inh 88* and DNA binder FP 2%.
For COC(=O)[C@H]1[C@H](CO)[C@H]2Cn3c(ccc(C4=CCCCC4)c3=O)[C@@H]1N2Cc1cccnc1 the results were EWS-Fli block -2 and PAX8 inh HTS 3.
For O=C(Cc1cccnc1)N1CCCCN2[C@H](C1)[C@@H](c1ccc(/C=C/c3ccccc3)cc1)[C@@H]2CO the results were EWS-Fli block 6 and PAX8 inh HTS -10.
Screening COC1C(C)OC(OC2CC(C)(O)Cc3cc4c(c(O)c32)C(=O)c2c(O)cc3c(c2C4=O)OC2OC3(C)C(O)C(N(C)C)C2O)C(OC)C1(C)OC (stereo unspecified) returned EWS-Fli block 56*, FN deposit inh -4, Shn3 3UTR inh 3, LMP1 NFkB inh 85* and DNA binder FP 1.3µM*.
O=C(NC[C@H]1CC[C@H]2[C@H](CN2Cc2cccnc2)O1)C1CC1 was read as EWS-Fli block -8 and PAX8 inh HTS -34.
Screening C[C@@H]1O[C@@H](O[C@H]2C[C@@H](O)[C@]3(CO)[C@H]4[C@H](O)C[C@]5(C)[C@@H](C6COC(=O)C6)CC[C@]5(O)[C@@H]4CC[C@]3(O)C2)[C@H](O)[C@H](O)[C@H]1O (stereo partly specified) returned EWS-Fli block 70*, PAX8 inh HTS 105*, FN deposit inh 8, aSyn 5UTR inh 115*, Shn3 3UTR inh -3, LMP1 NFkB inh 55* and DNA binder FP -1%.
O=C1NC(=S)NC(=O)C1=Cc1cccn1-c1ccc(O)cc1 was read as EWS-Fli block 71*, PAX8 inh HTS 32, FN deposit inh 3, aSyn 5UTR inh -42, Shn3 3UTR inh 16, LMP1 NFkB inh 16 and DNA binder FP 0%.
COC(=O)[C@H]1[C@H](CO)[C@H]2Cn3c(ccc(-c4ccccc4F)c3=O)[C@@H]1N2CC1CCCC1 was read as EWS-Fli block 66* and DNA binder FP -10%.
`O=C(Cc1ccncc1)N1CCCCN2[C@H](CO)[C@@H](c3ccc(C#CC4(O)CCCC4)cc3)[C@@H]2C1` gave PAX8 inh HTS 6.
CC1OC(OC2CC(O)C3(CO)C4C(O)CC5(C)C(C6=CC(=O)OC6)CCC5(O)C4CCC3(O)C2)C(O)C(O)C1O (stereo unspecified) was read as EWS-Fli block 68*, Shn3 3UTR inh -10, LMP1 NFkB inh 80* and DNA binder FP 5%.
